# According to ChEMBL document CHEMBL1955837 (J Med Chem, 2012):
# The source made the active and inactive calls. No cut-off for these calls is given here.
# Key:
# Nitric oxide synthase 3 [1] = molecular target: T1, Nitric oxide synthase 3 (Homo sapiens, UniProt P29474); assay: Inhibition of human recombinant eNOS expressed in baculovirus infected insect Sf9 cells assessed as conversion of [3H]L-arginine to [3H]L-citrulline incubated for 15 mins prior to substrate addition measured after 45 mins by liquid scintillation counting
# T1 sequence (P29474 whole entry): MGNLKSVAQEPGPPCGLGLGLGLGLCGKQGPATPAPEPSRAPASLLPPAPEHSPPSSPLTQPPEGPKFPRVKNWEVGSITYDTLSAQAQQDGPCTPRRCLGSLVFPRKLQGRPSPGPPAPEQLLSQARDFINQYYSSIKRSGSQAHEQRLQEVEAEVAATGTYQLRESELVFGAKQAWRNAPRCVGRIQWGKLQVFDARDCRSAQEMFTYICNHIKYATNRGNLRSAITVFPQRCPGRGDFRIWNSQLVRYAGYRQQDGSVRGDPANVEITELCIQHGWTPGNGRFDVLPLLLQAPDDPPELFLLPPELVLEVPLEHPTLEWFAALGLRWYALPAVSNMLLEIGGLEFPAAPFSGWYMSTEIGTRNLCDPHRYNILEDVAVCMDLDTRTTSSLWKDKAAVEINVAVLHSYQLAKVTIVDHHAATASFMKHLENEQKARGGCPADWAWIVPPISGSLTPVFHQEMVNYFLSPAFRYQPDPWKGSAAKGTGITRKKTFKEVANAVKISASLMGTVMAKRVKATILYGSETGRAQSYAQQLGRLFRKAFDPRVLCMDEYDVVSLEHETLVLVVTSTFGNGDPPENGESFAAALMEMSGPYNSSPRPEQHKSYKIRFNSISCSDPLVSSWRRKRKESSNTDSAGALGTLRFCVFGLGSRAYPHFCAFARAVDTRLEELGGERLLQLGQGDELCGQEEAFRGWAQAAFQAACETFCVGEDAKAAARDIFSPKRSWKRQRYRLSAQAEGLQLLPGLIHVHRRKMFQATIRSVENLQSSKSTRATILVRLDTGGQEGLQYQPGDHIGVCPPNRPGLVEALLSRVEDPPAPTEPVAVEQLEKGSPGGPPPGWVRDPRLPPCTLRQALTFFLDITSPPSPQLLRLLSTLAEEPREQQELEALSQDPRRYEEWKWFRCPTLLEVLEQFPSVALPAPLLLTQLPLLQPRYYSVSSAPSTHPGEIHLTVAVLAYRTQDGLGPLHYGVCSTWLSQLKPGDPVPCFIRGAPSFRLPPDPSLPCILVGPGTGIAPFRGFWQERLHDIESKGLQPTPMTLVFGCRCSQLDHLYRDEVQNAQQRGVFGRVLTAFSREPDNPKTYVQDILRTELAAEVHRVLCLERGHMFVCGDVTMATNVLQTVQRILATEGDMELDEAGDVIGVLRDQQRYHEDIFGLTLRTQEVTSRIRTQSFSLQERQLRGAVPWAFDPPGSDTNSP
# [2] = molecular target: Nitric oxide synthase, inducible (Homo sapiens, UniProt P35228); assay: Inhibition of human recombinant iNOS expressed in baculovirus infected insect Sf9 cells assessed as conversion of [3H]L-arginine to [3H]L-citrulline incubated for 15 mins prior to substrate addition measured after 45 mins by liquid scintillation counting
# Sequence of Nitric oxide synthase, inducible (Homo sapiens, UniProt P35228) (P35228 whole entry): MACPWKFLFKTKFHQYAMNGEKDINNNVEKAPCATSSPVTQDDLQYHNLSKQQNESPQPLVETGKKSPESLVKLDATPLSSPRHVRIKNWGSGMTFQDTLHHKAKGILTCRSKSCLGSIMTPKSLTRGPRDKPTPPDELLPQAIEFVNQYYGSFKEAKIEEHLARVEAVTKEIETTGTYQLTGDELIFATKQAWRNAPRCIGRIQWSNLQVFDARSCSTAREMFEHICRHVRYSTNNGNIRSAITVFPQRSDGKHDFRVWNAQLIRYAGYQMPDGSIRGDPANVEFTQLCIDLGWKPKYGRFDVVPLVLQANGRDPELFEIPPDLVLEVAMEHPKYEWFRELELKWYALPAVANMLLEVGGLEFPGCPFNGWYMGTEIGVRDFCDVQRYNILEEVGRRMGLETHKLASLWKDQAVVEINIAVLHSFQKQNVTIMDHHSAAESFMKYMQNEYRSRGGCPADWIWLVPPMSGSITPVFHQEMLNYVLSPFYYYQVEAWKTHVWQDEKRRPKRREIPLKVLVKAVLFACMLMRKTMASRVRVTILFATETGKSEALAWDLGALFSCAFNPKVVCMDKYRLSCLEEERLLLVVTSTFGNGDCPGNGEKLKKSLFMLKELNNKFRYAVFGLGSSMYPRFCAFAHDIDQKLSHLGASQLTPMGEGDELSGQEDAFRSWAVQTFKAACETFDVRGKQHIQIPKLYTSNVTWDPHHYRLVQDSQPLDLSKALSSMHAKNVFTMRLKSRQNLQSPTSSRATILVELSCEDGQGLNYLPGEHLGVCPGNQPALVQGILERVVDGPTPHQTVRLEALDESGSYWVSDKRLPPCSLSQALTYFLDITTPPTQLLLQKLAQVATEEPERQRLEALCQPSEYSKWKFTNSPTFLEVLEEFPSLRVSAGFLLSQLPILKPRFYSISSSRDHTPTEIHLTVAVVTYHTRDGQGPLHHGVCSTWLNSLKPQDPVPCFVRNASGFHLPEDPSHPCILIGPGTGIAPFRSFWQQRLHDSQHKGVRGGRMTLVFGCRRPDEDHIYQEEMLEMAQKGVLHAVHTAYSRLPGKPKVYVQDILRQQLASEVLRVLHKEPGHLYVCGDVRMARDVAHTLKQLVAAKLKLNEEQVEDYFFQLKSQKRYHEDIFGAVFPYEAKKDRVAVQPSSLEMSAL
# Homo sapiens = species: Homo sapiens; assay: Selectivity ratio of IC50 for human recombinant eNOS to IC50 for human recombinant nNOS
# [3] = molecular target: Nitric oxide sythases; iNOS & nNOS (Homo sapiens) (UniProt P29475+P35228); assay: Selectivity ratio of IC50 for human recombinant iNOS to IC50 for human recombinant nNOS
# Sequence of Nitric oxide sythases; iNOS & nNOS (Homo sapiens) (P29475 whole entry, looked up): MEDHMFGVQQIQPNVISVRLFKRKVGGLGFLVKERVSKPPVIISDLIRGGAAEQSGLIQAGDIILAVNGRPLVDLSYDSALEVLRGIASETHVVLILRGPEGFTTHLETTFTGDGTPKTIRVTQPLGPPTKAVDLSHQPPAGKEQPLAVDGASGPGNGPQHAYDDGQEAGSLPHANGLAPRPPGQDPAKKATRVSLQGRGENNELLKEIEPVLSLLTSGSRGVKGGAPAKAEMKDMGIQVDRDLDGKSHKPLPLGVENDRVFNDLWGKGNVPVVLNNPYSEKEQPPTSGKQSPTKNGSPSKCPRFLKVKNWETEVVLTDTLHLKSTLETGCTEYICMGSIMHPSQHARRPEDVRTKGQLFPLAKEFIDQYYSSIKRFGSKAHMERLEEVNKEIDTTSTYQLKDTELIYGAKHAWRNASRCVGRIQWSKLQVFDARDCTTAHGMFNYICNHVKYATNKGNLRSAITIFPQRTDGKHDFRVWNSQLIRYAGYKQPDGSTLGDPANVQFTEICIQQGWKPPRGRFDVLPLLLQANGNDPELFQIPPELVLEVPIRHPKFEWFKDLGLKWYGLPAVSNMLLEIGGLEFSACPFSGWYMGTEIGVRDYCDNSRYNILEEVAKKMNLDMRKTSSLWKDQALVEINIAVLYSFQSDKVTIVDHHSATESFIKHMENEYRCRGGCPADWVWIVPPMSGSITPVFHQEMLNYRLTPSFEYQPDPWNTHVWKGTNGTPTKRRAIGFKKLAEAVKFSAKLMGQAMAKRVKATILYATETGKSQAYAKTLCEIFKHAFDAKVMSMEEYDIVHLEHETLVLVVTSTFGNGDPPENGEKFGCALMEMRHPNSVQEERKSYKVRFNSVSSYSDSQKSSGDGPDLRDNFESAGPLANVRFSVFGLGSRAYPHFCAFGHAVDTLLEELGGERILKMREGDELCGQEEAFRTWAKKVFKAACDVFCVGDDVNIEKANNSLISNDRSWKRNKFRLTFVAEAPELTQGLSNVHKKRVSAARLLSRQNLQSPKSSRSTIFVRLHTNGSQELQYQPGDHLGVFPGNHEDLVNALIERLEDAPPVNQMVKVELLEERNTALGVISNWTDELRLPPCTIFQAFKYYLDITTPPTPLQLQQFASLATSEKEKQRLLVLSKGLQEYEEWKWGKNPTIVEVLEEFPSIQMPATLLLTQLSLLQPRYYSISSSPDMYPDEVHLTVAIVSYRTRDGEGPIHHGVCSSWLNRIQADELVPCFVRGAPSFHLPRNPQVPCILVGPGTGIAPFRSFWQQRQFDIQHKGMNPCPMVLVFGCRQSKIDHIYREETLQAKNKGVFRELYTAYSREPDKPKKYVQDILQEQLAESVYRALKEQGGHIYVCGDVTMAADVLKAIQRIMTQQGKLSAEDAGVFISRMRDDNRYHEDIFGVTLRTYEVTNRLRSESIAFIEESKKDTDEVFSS
# Sequence of Nitric oxide sythases; iNOS & nNOS (Homo sapiens) (P35228 whole entry, looked up): as the sequence (P35228 whole entry) above
# Nitric oxide synthase 1 [4] = molecular target: Nitric oxide synthase 1 (Homo sapiens, UniProt P29475); assay: Inhibition of human recombinant nNOS expressed in baculovirus infected insect Sf9 cells assessed as conversion of [3H]L-arginine to [3H]L-citrulline incubated for 15 mins prior to substrate addition measured after 45 mins by liquid scintillation counting
# Sequence of Nitric oxide synthase 1 (Homo sapiens, UniProt P29475) (P29475 whole entry): as the sequence (P29475 whole entry, looked up) above
# [5] = molecular target: Muscarinic acetylcholine receptor M1 (Homo sapiens) (UniProt P11229); assay: Displacement of [3H]pirenzepine from human recombinant muscarinic M1 receptor expressed in CHO cells at 10 uM after 60 mins; format: cell-based
# Sequence of Muscarinic acetylcholine receptor M1 (Homo sapiens) (P11229 whole entry): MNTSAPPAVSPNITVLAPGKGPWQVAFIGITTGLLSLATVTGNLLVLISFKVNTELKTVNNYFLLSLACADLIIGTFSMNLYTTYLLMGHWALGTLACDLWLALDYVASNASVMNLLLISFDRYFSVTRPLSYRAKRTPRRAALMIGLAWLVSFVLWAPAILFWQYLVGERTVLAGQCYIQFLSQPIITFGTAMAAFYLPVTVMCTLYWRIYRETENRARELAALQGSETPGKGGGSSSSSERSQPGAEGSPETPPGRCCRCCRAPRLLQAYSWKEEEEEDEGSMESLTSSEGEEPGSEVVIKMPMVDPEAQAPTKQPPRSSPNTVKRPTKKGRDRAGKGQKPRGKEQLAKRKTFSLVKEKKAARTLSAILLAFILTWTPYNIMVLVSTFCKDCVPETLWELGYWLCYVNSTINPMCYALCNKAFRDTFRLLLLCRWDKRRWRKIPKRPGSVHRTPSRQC
# Summary of the method: (§1)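 Single-concentration (10 μM) radioligand binding screen. Specific binding = total minus nonspecific binding, with nonspecific binding taken in excess unlabeled ligand. Results were given as percent inhibition of control specific binding.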
# Rattus norvegicus [6] = assay: Analgesic activity in rat Chung model of neuropathic pain assessed as partial reversal of thermal hyperalgesia at 30 mg/kg, ip measured after 30 mins; conditions: route intraperitoneal
# [7] = Cardiotoxicity in human arteries assessed as inhibition of acetylcholine-mediated vasorelaxation at 100 uM pretreated with U46619 prior to Ach challenge measured after 50 mins; format: toxicity, tissue-based, Artery
# Summary of the method: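 Human resistance artery rings (~2 mm) were wire-mounted in a myograph in Krebs-bicarbonate PSS gassed with 95% O2/5% CO2 at 37 °C, and isometric tension was recorded. After ≥30 min equilibration, rings received three KPSS (62.5 mM) challenges. Endothelial integrity was checked with U46619 (1 × 10⁻⁷ M) then ACh. Compound was added for 50 min without L-arginine, then rings were submaximally precontracted with U46619 before cumulative ACh (1 × 10⁻¹⁰ to 1 × 10⁻⁵ M).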
# [8] = molecular target: Kappa-type opioid receptor (Rattus norvegicus) (UniProt P34975); assay: Displacement of [3H]U 69593 from rat recombinant kappa opioid receptor expressed in CHO cells at 10 uM after 60 mins; format: cell-based; summary of the method: as §1
# Sequence of Kappa-type opioid receptor (Rattus norvegicus) (P34975 whole entry): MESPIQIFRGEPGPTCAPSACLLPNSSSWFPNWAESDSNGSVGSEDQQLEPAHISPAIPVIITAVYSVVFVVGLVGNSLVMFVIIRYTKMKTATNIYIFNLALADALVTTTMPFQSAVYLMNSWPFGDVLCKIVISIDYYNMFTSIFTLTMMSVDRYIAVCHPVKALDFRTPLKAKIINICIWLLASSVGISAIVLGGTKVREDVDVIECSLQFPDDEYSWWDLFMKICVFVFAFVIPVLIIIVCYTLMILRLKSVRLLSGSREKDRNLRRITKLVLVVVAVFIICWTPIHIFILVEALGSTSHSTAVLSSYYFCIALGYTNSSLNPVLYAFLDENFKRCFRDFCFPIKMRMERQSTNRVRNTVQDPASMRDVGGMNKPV
# Rattus norvegicus [9] = assay: Analgesic activity in rat Chung model of neuropathic pain assessed as partial reversal of thermal hyperalgesia at 30 mg/kg, ip; format: functional, organism-based; parameters: dose 30 mg/kg
# Summary of the method: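 Rats anesthetized with halothane; L5 and L6 spinal nerves exposed, isolated and tightly ligated with 4-0 silk suture distal to the DRG. After surgical recovery, hyperalgesia was read as paw withdrawal latency to radiant heat applied to the paw after intraperitoneal dosing.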
# [10] = molecular target: T2, Sodium-dependent noradrenaline transporter (Homo sapiens, UniProt P23975); assay: Displacement of [3H]nisoxetine from human recombinant norepinephrine transporter expressed in CHO cells after 120 mins; format: cell-based
# T2 sequence (P23975 whole entry): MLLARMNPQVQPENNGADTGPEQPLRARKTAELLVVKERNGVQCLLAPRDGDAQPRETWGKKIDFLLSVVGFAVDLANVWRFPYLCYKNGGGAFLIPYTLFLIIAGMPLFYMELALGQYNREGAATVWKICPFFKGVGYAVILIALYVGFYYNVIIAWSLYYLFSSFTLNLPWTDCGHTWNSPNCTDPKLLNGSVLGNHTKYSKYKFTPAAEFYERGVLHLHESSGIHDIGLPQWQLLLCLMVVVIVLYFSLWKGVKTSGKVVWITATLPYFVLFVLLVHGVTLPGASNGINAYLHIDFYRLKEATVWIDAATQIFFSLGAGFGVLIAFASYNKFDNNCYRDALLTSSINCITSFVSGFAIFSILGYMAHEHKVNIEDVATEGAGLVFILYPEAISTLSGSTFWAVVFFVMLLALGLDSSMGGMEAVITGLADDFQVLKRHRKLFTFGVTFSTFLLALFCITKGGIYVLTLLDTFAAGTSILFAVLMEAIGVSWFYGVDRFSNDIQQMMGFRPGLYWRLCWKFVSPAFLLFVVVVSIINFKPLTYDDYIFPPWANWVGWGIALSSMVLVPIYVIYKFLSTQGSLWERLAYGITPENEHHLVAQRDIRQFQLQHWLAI
# Nitric oxide synthase 1 [11] = molecular target: Nitric oxide synthase 1 (Rattus norvegicus, UniProt P29476); assay: Inhibition of rat recombinant nNOS expressed in baculovirus infected insect Sf9 cells assessed as conversion of [3H]L-arginine to [3H]L-citrulline incubated for 15 mins prior to substrate addition measured after 45 mins by liquid scintillation counting
# [12] = molecular target: Muscarinic acetylcholine receptor M2 (Homo sapiens) (UniProt P08172); assay: Displacement of [3H]AF-DX 384 from human recombinant muscarinic M2 receptor expressed in CHO cells at 10 uM after 60 mins; format: cell-based; summary of the method: as §1
# Sequence of Muscarinic acetylcholine receptor M2 (Homo sapiens) (P08172 whole entry): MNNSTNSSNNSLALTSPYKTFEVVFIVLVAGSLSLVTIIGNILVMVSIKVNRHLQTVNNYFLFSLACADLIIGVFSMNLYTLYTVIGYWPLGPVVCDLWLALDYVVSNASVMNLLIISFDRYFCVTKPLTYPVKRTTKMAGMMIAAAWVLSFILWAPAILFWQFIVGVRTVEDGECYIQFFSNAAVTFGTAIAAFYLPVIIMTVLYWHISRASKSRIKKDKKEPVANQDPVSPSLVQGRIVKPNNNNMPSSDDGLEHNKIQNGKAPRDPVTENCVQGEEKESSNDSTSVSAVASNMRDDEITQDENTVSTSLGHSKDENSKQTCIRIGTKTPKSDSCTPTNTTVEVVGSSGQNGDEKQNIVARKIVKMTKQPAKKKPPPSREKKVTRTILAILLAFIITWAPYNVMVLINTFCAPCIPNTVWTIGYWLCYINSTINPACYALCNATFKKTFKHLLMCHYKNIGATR
# [13] = molecular target: Nitric oxide synthase, inducible (Rattus norvegicus, UniProt Q06518); assay: Inhibition of rat recombinant iNOS expressed in baculovirus infected insect Sf9 cells assessed as conversion of [3H]L-arginine to [3H]L-citrulline incubated for 15 mins prior to substrate addition measured after 45 mins by liquid scintillation counting
# Nitric oxide synthase 3 [14] = molecular target: Nitric oxide synthase 3 (Rattus norvegicus, UniProt Q62600); assay: Inhibition of rat recombinant eNOS expressed in baculovirus infected insect Sf9 cells assessed as conversion of [3H]L-arginine to [3H]L-citrulline incubated for 15 mins prior to substrate addition measured after 45 mins by liquid scintillation counting
# [15] = molecular target: Muscarinic acetylcholine receptor M5 (Homo sapiens) (UniProt P08912); assay: Displacement of [3H]4-DAMP from human recombinant muscarinic M5 receptor expressed in CHO cells at 10 uM after 60 mins; format: cell-based; summary of the method: as §1
# [16] = molecular target: Muscarinic acetylcholine receptor M4 (Homo sapiens) (UniProt P08173); assay: Displacement of [3H]4-DAMP from human recombinant muscarinic M4 receptor expressed in CHO cells at 10 uM after 60 mins; format: cell-based; summary of the method: as §1
# [17] = Cardiotoxicity in human arteries assessed as inhibition of acetylcholine-mediated vasorelaxation at 100 uM pretreated with U46619 prior to Ach challenge measured after 50 mins in presence of L-arginine; format: toxicity, tissue-based, Artery
# [18] = molecular target: 5-hydroxytryptamine receptor 1B (Rattus norvegicus) (UniProt P28564); assay: Displacement of [125I]CYP from rat cerebral cortex 5HT1B receptor at 10 uM after 120 mins in the presence of (-)propranolol; format: tissue-based; summary of the method: as §1
# [19] = molecular target: Mu-type opioid receptor (Homo sapiens) (UniProt P35372); assay: Displacement of [3H]DAMGO from human recombinant mu opioid receptor expressed in HEK 293 cells at 10 uM after 120 mins; format: cell-based; conditions: HEK293; summary of the method: as §1
# [20] = molecular target: Adrenergic receptor alpha-2 (Rattus norvegicus) (UniProt P22086+P19328+P22909); assay: Displacement of [3H]RX 821002 from rat cerebral cortex alpha2 adrenergic receptor at 10 uM after 60 mins; format: tissue-based; summary of the method: as §1
# [21] = molecular target: T2, Sodium-dependent noradrenaline transporter; assay: Displacement of [3H]nisoxetine from human recombinant norepinephrine transporter expressed in CHO cells at 10 uM after 120 mins; format: cell-based; summary of the method: as §1
# [22] = molecular target: Muscarinic acetylcholine receptor M3 (Homo sapiens) (UniProt P20309); assay: Displacement of [3H]4-DAMP from human recombinant muscarinic M3 receptor expressed in CHO cells at 10 uM after 60 mins; format: cell-based; summary of the method: as §1
# Rattus norvegicus [23] = species: Rattus norvegicus; assay: Displacement of [3H]DTG from rat cerebral cortex sigma receptor at 10 uM after 120 mins; format: tissue-based; summary of the method: as §1
# [24] = molecular target: 5-hydroxytryptamine receptor 5A (Homo sapiens) (UniProt P47898); assay: Displacement of [3H]LSD from human recombinant 5-HT5a receptor expressed in HEK293 cells at 10 uM after 120 mins; format: cell-based; summary of the method: as §1
# Sequence of 5-hydroxytryptamine receptor 5A (Homo sapiens) (P47898 whole entry): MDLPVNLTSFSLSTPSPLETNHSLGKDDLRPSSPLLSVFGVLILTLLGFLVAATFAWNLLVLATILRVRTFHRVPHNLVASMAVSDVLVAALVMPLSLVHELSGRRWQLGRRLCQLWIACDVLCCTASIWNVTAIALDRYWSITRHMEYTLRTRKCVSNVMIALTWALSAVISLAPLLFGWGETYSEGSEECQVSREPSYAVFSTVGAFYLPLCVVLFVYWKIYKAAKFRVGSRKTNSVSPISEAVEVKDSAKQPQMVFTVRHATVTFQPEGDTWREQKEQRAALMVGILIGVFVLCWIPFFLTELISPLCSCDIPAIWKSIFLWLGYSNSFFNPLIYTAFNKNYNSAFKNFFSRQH
# [25] = molecular target: Voltage-gated inwardly rectifying potassium channel KCNH2 (Homo sapiens, UniProt Q12809); assay: Inhibition of human Erg expressed in HEK293 cells by patch clamp assay
IC50 (Nitric oxide synthase 3 [1]),IC50 [2],Ratio IC50 (Homo sapiens),Ratio IC50 [3],IC50 (Nitric oxide synthase 1 [4]),Structure (SMILES),other results
243 µM,481 µM,13,26,18.8 µM,N=C(Nc1cc2c(cc1F)CCN2C1CCNCC1)c1cccs1,–
–,–,26,–,–,N=C(Nc1ccc2c(c1)N(C1CCOCC1)CC2)c1cccs1,–
–,–,71,62,–,N=C(Nc1ccc2c(c1)N(CCN1CC[C@@H](O)C1)CC2)c1cccs1,–
–,–,183,4,–,N=C(Nc1ccc2c(c1)N(C1CCNCC1)CC2)c1cccs1,–
99 µM,2.39 µM,–,–,0.54 µM,NC(=Nc1ccc2c(c1)N(C1CCNCC1)CC2)c1cccs1,–
–,–,27,–,–,N=C(Nc1ccc2c(c1)N(C1CCCCC1)CC2)c1cccs1,–
109 µM,> 100 µM,–,–,4.07 µM,NC(=Nc1ccc2c(c1)N(C1CCCCC1)CC2)c1cccs1,–
195 µM,83 µM,–,–,0.37 µM,CN[C@H]1CC[C@@H](N2CCc3ccc(NC(=N)c4cccs4)cc32)CC1,inhibition [5]: 80%; MPE (Rattus norvegicus [6]): 66%; Activity [7]: Not Active; inhibition [8]: 69%; Activity (Rattus norvegicus [9]): Active; IC50 [10]: 4.4 µM; IC50 (Nitric oxide synthase 1 [11]): 1.93 µM; inhibition [12]: 80%; IC50 [13]: 2.34 µM; IC50 (Nitric oxide synthase 3 [14]): 4.16 µM; inhibition [15]: 90%; inhibition [16]: 95%; Activity [17]: Not Active; inhibition [18]: 60%; inhibition [19]: 52%; inhibition [20]: 58%; inhibition [21]: 86%; inhibition [22]: 85%; inhibition (Rattus norvegicus [23]): 72%; inhibition [24]: 59%
237 µM,189 µM,–,–,2.12 µM,CN[C@H]1CC[C@H](N2CCc3ccc(NC(=N)c4cccs4)cc32)CC1,–
–,–,10,0.5,–,N=C(Nc1ccc2c(c1)N(C1CCSCC1)CC2)c1cccs1,–
7.12 µM,6.79 µM,–,–,0.11 µM,NC(=Nc1ccc2c(c1)N(CCN1CC[C@@H](O)C1)CC2)c1cccs1,–
220 µM,897 µM,38,154,5.82 µM,CN[C@H]1CC[C@@H](N2CCc3cc(F)c(NC(=N)c4cccs4)cc32)CC1,–
7.17 µM,8.94 µM,40,50,0.18 µM,N=C(Nc1ccc2c(c1)N(C1CCNC1)CC2)c1cccs1 (racemic),–
21.5 µM,1.12 µM,–,–,2.07 µM,NC(=Nc1ccc2c(c1)N(C1CCSCC1)CC2)c1cccs1,–
3.36 µM,3.41 µM,–,–,0.07 µM,NC(=Nc1ccc2c(c1)N(CCNCCO)CC2)c1cccs1,–
–,–,–,–,–,CN1CCC[C@H]1CCN1CCCc2cc(NC(=N)c3cccs3)ccc21,Activity [7]: Active; IC50 [25]: 4.7 µM; Activity [17]: Active
–,–,48,49,–,N=C(Nc1ccc2c(c1)N(CCNCCO)CC2)c1cccs1,–
231 µM,522 µM,41,91,5.75 µM,CN[C@H]1CC[C@H](N2CCc3cc(F)c(NC(=N)c4cccs4)cc32)CC1,–
84.8 µM,> 100 µM,–,–,3.26 µM,NC(=Nc1ccc2c(c1)N(C1CCOCC1)CC2)c1cccs1,–
